Among the data in the RNAGym collection of RNA variant scans (doi:10.1002/anie.201605470) are self-cleavage values, retold here.

B1: Osa-1-4 twister ribozyme (parent)
chain: CCGCCUAACACUGCCAAUGCCGGUCCCAAGCCCGGAUAAAAGUGGAGGGGGCGG

Variants of B1 are the subject of the data set. Kind of data set: self-cleavage, relative activity (ratio to wild type); higher = more cleavage; co-transcriptional. The essentials:
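The 48 positions downstream of the cleavage site in a 54-nucleotide Oryza sativa twister ribozyme template were synthesised at 97 % wild-type base and 1 % of each other base. The template was transcribed in vitro at 37 °C for 2 h, with self-cleavage allowed during transcription. Reads with or without upstream sequence after deep sequencing marked cleavage status, and relative activity is fraction cleaved normalised to wild type.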
Consider CCGCCUAACACUGCCAAUGCCGGUCCCAAGCCCGGAUAGAAGGGGAGGGGGCGG, for which the self-cleavage turned out to be 0.36.

Consider CCGCCUAACACUGCCAAUGCCGGUCCCAAGCCCGGAUAGAAGAGGAGGGGGCGG, for which the self-cleavage was determined as 0.8.

Turning to CCGCCUAACACUGCCAAUGCCGGUCCCAAGCCCGGAUAGAAGCGGAGGGGGCGG, the self-cleavage came to 0.24.

In the case of CCGCCUAACACUGCCAAUGCCGGUCCCAAGCCCGGAUAUAUGUGGAGGGGGCGG, the self-cleavage amounted to 1.03.

Take CCGCCUAACACUGCCAAUGCCGGUCCCAAGCCCGGAUAUAGGUGGAGGGGGCGG: the self-cleavage amounted to 0.26.

Turning to CCGCCUAACACUGCCAAUGCCGGUCCCAAGCCCGGAUAUACGUGGAGGGGGCGG, the self-cleavage came to 0.66.

For the variant CCGCCUAACACUGCCAAUGCCGGUCCCAAGCCCGGAUAUCAGUGGAGGGGGCGG, the self-cleavage stood at 0.12.

Consider CCGCCUAACACUGCCAAUGCCGGUCCCAAGCCCGGAUAUUAGUGGAGGGGGCGG, for which the self-cleavage is 0.64.

With CCGCCUAACACUGCCAAUGCCGGUCCCAAGCCCGGAUAUGAGUGGAGGGGGCGG, the self-cleavage stood at 0.65.

As to CCGCCUAACACUGCCAAUGCCGGUGCCAAGCCCGGAUAUAAGUGGAGGGGGCGG, the self-cleavage amounted to 0.07.

In the case of CCGCCUAACACUGCCAAUGCCGGUACCAAGCCCGGAUAUAAGUGGAGGGGGCGG, the self-cleavage was found to be 0.06.

Consider CCGCCUAACACUGCCAAUGCCGGUUCCAAGCCCGGAUAUAAGUGGAGGGGGCGG, for which the self-cleavage was 0.45.

On to CCGCCUGACACUGCCAAUGCCGGUCCCAAGCCCGGAUAUAAGUGGAGGGGGCGG, for which the self-cleavage was 0.2.

As to CCGCCUCACACUGCCAAUGCCGGUCCCAAGCCCGGAUAUAAGUGGAGGGGGCGG, the self-cleavage is 0.04.

Consider CCGCCUUACACUGCCAAUGCCGGUCCCAAGCCCGGAUAUAAGUGGAGGGGGCGG, for which the self-cleavage was 0.08.

Consider CCGCCUAACACUGCCAAUGCCGGUCCCAAGCCCGGAUAGAAGUAGAGGGGGCGG, for which the self-cleavage was 0.85.

Regarding CCGCCUAACACUGCCAAUGCCGGUCCCAAGCCCGGAUAGAAGUCGAGGGGGCGG, the self-cleavage was found to be 0.93.

For the variant CCGCCUAACACUGCCAAUGCCGGUCCCAAGCCCGGAUAGAAGUUGAGGGGGCGG, the self-cleavage came to 0.89.

With CCGCCUAACACUGCCAAUGCCGGUCCCAAGCCCCGAUAGAAGUGGAGGGGGCGG, the self-cleavage was 0.42.

With CCGCCUAACACUGCCAAUGCCGGUCCCAAGCCCUGAUAGAAGUGGAGGGGGCGG, the self-cleavage turned out to be 0.68.

In the case of CCGCCUAACACUGCCAAUGCCGGUCCCAAGCCCGGAUAGAAGUGGAGGGUGCGG, the self-cleavage is 1.

As to CCGCCUAACACUGCCAAUGCCGGUCCCAAGCCCGGAUAGAAGUGGAGGGCGCGG, the self-cleavage amounted to 0.84.

Regarding CCGCCUAACACUGCCAAUGCCGGUCCCAAGCCCGGAUAGAAGUGGAGGGAGCGG, the self-cleavage turned out to be 0.72.

For CCGCCUAACACUGCCAAUGCCGGUCCCAAGCCCGGAUAGAAGUGGAAGGGGCGG, the self-cleavage is 0.13.

For the variant CCGCCUAACACUGCCAAUGCCGGUCCCAAGCCCGGAUAGAAGUGGACGGGGCGG, the self-cleavage is 0.09.

As to CCGCCUAACACUGCCAAUGCCGGUCCCAAGCCCGGAUAGAAGUGGAUGGGGCGG, the self-cleavage was 0.13.

As for CCGCCUAUCACUGCCAAUGCCGGUCCCAAGCCCGGAUAUAAGUGGAGGGGGCGG, the self-cleavage is 0.16.

In the case of CCGCCUACCACUGCCAAUGCCGGUCCCAAGCCCGGAUAUAAGUGGAGGGGGCGG, the self-cleavage turned out to be 0.08.

For CCGCCUAGCACUGCCAAUGCCGGUCCCAAGCCCGGAUAUAAGUGGAGGGGGCGG, the self-cleavage was found to be 0.31.

Turning to CCGCCUAACAAUGCCAAUGCCGGUCCCAAGCCCGGAUAUAAGUGGAGGGGGCGG, the self-cleavage is 0.38.

On to CCGCCUAACAUUGCCAAUGCCGGUCCCAAGCCCGGAUAUAAGUGGAGGGGGCGG, for which the self-cleavage is 0.89.

Turning to CCGCCUAACAGUGCCAAUGCCGGUCCCAAGCCCGGAUAUAAGUGGAGGGGGCGG, the self-cleavage is 0.24.

Turning to CCGCCUAACACUGCCAAUGCCGGUCCCAAGCCCGGAUAGAAGUGGAGGAGGCGG, the self-cleavage came out at 0.26.

As to CCGCCUAACACUGCCAAUGCCGGUCCCAAGCCCGGAUAGAAGUGGAGGUGGCGG, the self-cleavage is 0.1.

With CCGCCUAACACUGCCAAUGCCGGUCCCAAGCCCGGAUAGAAGUGGAGGCGGCGG, the self-cleavage is 0.08.

Take CCGCCUAACACUGCCAAUGCCGGUCCCAAGCCCGGAUAUAAGUGGAGGGGGCGG: the self-cleavage is 1.

With CCGCCUAACACUGCCAAUGCCGGUCCCAAGCCCGGAUAGAAGUGCAGGGGGCGG, the self-cleavage amounted to 0.07.

For the variant CCGCCUAACACUGCCAAUGCCGGUCCCAAGCCCGGAUAGAAGUGAAGGGGGCGG, the self-cleavage stood at 0.13.

For CCGCCUAACACUGCCAAUGCCGGUCCCAAGCCCGGAUAGAAGUGUAGGGGGCGG, the self-cleavage came to 0.08.

Regarding CCGCCUAACACUGCCAAUGCCGGUCGCAAGCCCGGAUAUAAGUGGAGGGGGCGG, the self-cleavage is 0.11.

In the case of CCGCCUAACACUGCCAAUGCCGGUCUCAAGCCCGGAUAUAAGUGGAGGGGGCGG, the self-cleavage was 0.54.

For the variant CCGCCUAACACUGCCAAUGCCGGUCACAAGCCCGGAUAUAAGUGGAGGGGGCGG, the self-cleavage turned out to be 0.04.

Regarding CCGCCUAACACUGCCAAUGCGGGUCCCAAGCCCGGAUAUAAGUGGAGGGGGCGG, the self-cleavage turned out to be 0.07.

CCGCCUAACACUGCCAAUGCAGGUCCCAAGCCCGGAUAUAAGUGGAGGGGGCGG: the self-cleavage came out at 0.38.

In the case of CCGCCUAACACUGCCAAUGCUGGUCCCAAGCCCGGAUAUAAGUGGAGGGGGCGG, the self-cleavage is 0.99.

CCGCCUAACACUGCGAAUGCCGGUCCCAAGCCCGGAUAUAAGUGGAGGGGGCGG: the self-cleavage worked out at 0.23.

Turning to CCGCCUAACACUGCAAAUGCCGGUCCCAAGCCCGGAUAUAAGUGGAGGGGGCGG, the self-cleavage is 0.24.

For CCGCCUAACACUGCUAAUGCCGGUCCCAAGCCCGGAUAUAAGUGGAGGGGGCGG, the self-cleavage is 0.56.
